Where only a bound is given, the exact number is not on record here.

The subject of one data set is P388. The data set is described as follows: Cytotoxic activity against mouse leukemia P388 cell line. Type of data set: functional. A digest of the protocol:
(§1)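 Growth inhibition (IC50) of mouse leukemia P388 and human lung cancer PC-6 and PC-12 cells after 72 h continuous exposure to compound; IC50 taken as the concentration giving 50% growth inhibition.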

In the next data set the test system is PC-12. The data set is described as follows: Cytotoxic activity against human lung cancer PC-12 cell line.
The subject of data set [1] is Mus musculus. The data set is described as follows: Mean tumor weight was determined in mice inoculated with B16 melanoma BL6 cells sc at a dose 100 mg/kg iv [IR (%) = (1-TWt/TWc)*100]. It counts as functional. An outline of the steps:
(§2)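 C57BL/6 mice (six per group) received subcutaneous B16 melanoma BL6 cells on day 0 and a single iv or oral dose on day 4. Tumors were excised and weighed on day 15. Inhibition rate IR (%) = (1 − mean treated tumor weight/mean control tumor weight) × 100.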

For data set [2], the system named is Mus musculus. The data set is described as follows: Maximum rate of body weight loss was determined in mice inoculated with B16 melanoma BL6 cells sc at a dose 100 mg/kg by intravenous administration. Type of data set: functional. A digest of the protocol:
(§3)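 On day 0, B16 melanoma BL6 cells (cultured line) were implanted subcutaneously into C57BL/6 mice, six per group. A single iv or oral dose was given on day 4, and body weight was followed. BWLmax (%) is the maximum rate of body weight loss; a value below 0 means no loss.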

The nature of data set [3]: Solubility of compound in JP1 at pH 1.2 using UV assay. It counts as physicochemical. As to conditions: JP1, pH 1.2.
In data set [4] the test system is Mus musculus. As to the kind of experiment: Mean tumor weight was determined in mice inoculated with B16 melanoma BL6 cells sc at a dose 600 mg/kg po [IR (%) = (1-TWt/TWc)*100]. It counts as functional. An outline of the steps: as §2
Data set [5] concerns Mus musculus. As to the kind of experiment: Mortality was determined in mice inoculated with B16 melanoma BL6 cells sc at a dose 100 mg/kg by intravenous administration; 0/6. It counts as functional.
The nature of data set [6]: Solubility of compound in JP2 at pH 6.8 using UV assay. Type of data set: physicochemical. As to conditions: JP2, pH 6.8.
For data set [7], the system named is Mus musculus. The data set is described as follows: Maximum rate of body weight loss was determined in mice inoculated with B16 melanoma BL6 cells sc at a dose 600 mg/kg by peroral administration. Type of data set: functional. Conditions: route oral. A digest of the protocol:
as §3

For data set [8], the system named is Mus musculus. The data set is described as follows: Mortality was determined in mice inoculated with B16 melanoma BL6 cells sc at a dose 600 mg/kg by peroral administration; 0/6. Conditions: route oral. It counts as functional.
Another data set has as its system PC-6. As to the kind of experiment: Cytotoxic activity against human lung cancer PC-6 cell line. Type of data set: functional. An outline of the steps: as §1
Data set [9] is described as follows: Solubility in water using UV assay. Type of data set: physicochemical.

For the compound `CC(=O)O[C@@]12CO[C@@H]1C[C@H](O)[C@@]1(C)C(=O)[C@H](O)C3=C(C)[C@@H](OC(=O)[C@H](O)[C@@H](NC(=O)OC(C)(C)C)c4ccccc4)C[C@@](O)([C@@H](OC(=O)c4ccccc4)[C@H]21)C3(C)C.O.O.O` [DOCETAXEL], the GI50 (as a rule, the concentration at which growth is held to half of that of the control) in the data set on P388 is 0.78 ng/mL; in the data set on PC-12, 14.9 ng/mL; in the data set with PC-6, 0.41 ng/mL. Moreover, the IR in the data set on Mus musculus [1] amounted to 95.1%; in the data set with Mus musculus [4], 6.2%. Besides, the BWLmax in the data set with Mus musculus [2] and in the data set on Mus musculus [7] was under 0% throughout. Further, the solubility in [3], in [6] and in data set [9] was under 4 µg/mL throughout. The Mortality with Mus musculus [5] and in the data set with Mus musculus [8] was 0 throughout.

(Values after ChEMBL document CHEMBL1136257, “New highly active taxoids from 9beta-dihydrobaccatin-9,10-acetals. Part 3” (Bioorg Med Chem Lett, 2003).)
